Test results published in ChEMBL document CHEMBL4145443, “Synthesis, β-hematin inhibition studies and antimalarial evaluation of new dehydroxy isoquine derivatives against Plasmodium berghei: A promising antimalarial agent” (Eur J Med Chem, 2018).

Key:
[1] = Inhibition of acetate buffer-initiated beta-hematin polymerization at 50 uM measured after 48 hrs relative to control
In short: (§1)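 Hemin chloride (4 mM in DMSO) was dispensed into plates with compound in DMSO (50-5 µM), in triplicate. Water or DMSO served as controls. Reaction was started with 0.2 M acetate buffer, pH 4.4, and run at 37 °C for 48 h. The pellet was centrifuged, washed twice with DMSO, dissolved in 0.2 N NaOH, diluted 1:2 in 0.1 N NaOH and read at 405 nm as % inhibition.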

[2] = Inhibition of acetate buffer-initiated beta-hematin polymerization measured after 48 hrs; in short: as §1
[3] = Cytotoxicity against mouse peritoneal macrophages assessed as growth inhibition after 48 hrs by MTT assay; type: cell-based, Peritoneal macrophage; conditions: read-out: LD50
In short: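 Murine peritoneal macrophages plated at 5 × 10^4 cells/well in DMEM with 5 mM L-glutamine, 10% FBS and antibiotics, then incubated overnight at 5% CO2. Compounds added at varied concentrations in duplicate wells, 48 h further incubation. Viability read by MTT reduction as % of untreated controls. LD50 taken by non-linear regression of % viability vs log concentration.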

[4] = Hemolytic activity in human RBC after 45 mins by spectrophotometric method; type: ADME, cell-based, Erythrocyte; conditions: red blood cells (erythrocytes)
In short: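 Human RBCs from 50% Alsever's solution were spun at 800g for 10 min and washed three times in saline. Compounds (5-5000 µM) were incubated with a 2% final RBC suspension at 37°C for 45 min. Released haemoglobin was read at 550 nm, with water as the 100% lysis control and saline as the negative control. Result given as the concentration lysing half the RBCs.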

Plasmodium berghei [5] = experiment: Antimalarial activity against Plasmodium berghei ANKA infected in Balb/c mouse assessed as mouse survival time at 20 mg/kg, ip qd administered for 4 days starting from 2 hrs post infection (reference value: 6.8 +/- 0.7day); type: functional
In short: (§2)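 Male Balb-C mice (18-22 g, n=6 per group) infected i.v. via caudal vein with 10^6 P. berghei-infected RBC. Treatment started 2 h post-infection, once daily i.p. for 4 days. Compounds dissolved in DMSO (0.1 M stock), diluted with 2% Saline-Tween 20. Saline-treated controls. Survival time recorded relative to saline group. Parasitemia by Giemsa-stained smears at day 4. Mean±SD.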

Plasmodium berghei [6] = experiment: Antimalarial activity against Plasmodium berghei ANKA infected in Balb/c mouse assessed as parasitemia at 20 mg/kg, ip qd administered for 4 days starting from 2 hrs post infection by Giemsa staining based microscopic method (reference value: 65.2 +/- 2.58%); type: functional
Plasmodium berghei [7] = experiment: Antimalarial activity against Plasmodium berghei ANKA infected in Balb/c mouse assessed as mouse survival time at 25 mg/kg, ip qd administered for 4 days starting from 2 hrs post infection (reference value: 6.8 +/- 0.7day); type: functional; in short: as §2
Plasmodium berghei [8] = experiment: Antimalarial activity against Plasmodium berghei ANKA infected in Balb/c mouse assessed as parasitemia at 25 mg/kg, ip qd administered for 4 days starting from 2 hrs post infection by Giemsa staining based microscopic method (reference value: 65.2 +/- 2.58%); type: functional

| SMILES | inhibition [1] [%] | IC50 [2] [µM] | CC50 at 48 h [3] [µM] | HC50 at 0.75 h [4] [mM] | Time (Plasmodium berghei [5]) [days] | Activity (Plasmodium berghei [6]) [%] | Time (Plasmodium berghei [7]) [days] | Activity (Plasmodium berghei [8]) [%] |
| --- | --- | --- | --- | --- | --- | --- | --- | --- |
| CC(C)(C)NCc1ccc(Nc2ccnc3cc(Cl)ccc23)cc1.Cl | 98.6 | 1.66 | 47.1 | 1.49 | 25.8 | 4 | – | – |
| Clc1ccc2c(Nc3ccc(CN4CCOCC4)cc3)ccnc2c1 | 5.17 | > 50 | 36.2 | 0.591 | – | – | – | – |
| CCN(CC)Cc1ccc(Nc2ccnc3cc(Cl)ccc23)cc1 | 98.2 | 1.78 | 42.4 | 2.92 | 24.9 | 3.8 | – | – |
| CCN(CC)CCCC(C)Nc1ccnc2cc(Cl)ccc12 (stereo unspecified) [CHLOROQUINE] | 98.6 | 1.48 | – | > 1.5 | – | – | 29.4 | 0.6 |
